# Source: PubChem BioAssay
# Shown are actives, neighbours in structure and some others; about 2.2% of the full set was active somewhere.
# CXCR6 block = CXCR6 (human) receptor inhibition | AID 602244 | CHO-K1 PathHunter CXCR6 beta-arrestin, luminescence | inhibition, % at 20 µM | 360,000 compounds, 0.36% hits; in the data active = inhibition above about 34%, passing the limit was not always enough;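 note: antagonist mode with CXCL16 agonist at 10 nM final; 0% = 10 nM CXCL16 with DMSO and 100% = unstimulated wells without agonist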
# CCR6 antagonist = antagonists of human CCR6 receptor | P51684 | CHO-K1 CCR6 PathHunter beta-arrestin, luminescence, CCL20-stimulated | inhibition, % at 20 µM | 340,000 compounds, 0.49% hits;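 active = compounds whose inhibition of the agonist-driven luminescence signal at 20 µM reaches about 50%, limit read from the data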;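 note: cells stimulated with CCL20 at 14 nM final; plate controls were DMSO with CCL20 for no effect and DMSO without agonist for full effect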
# EBI2 antag = EBI2 (human) antagonism; AID 651636; 360,000 compounds, 0.81% hits; inhibition, % at 5 µM; EBI2 beta-arrestin recruitment, luminescence, 7a,25-OHC stimulated; in the data active = inhibition above about 38%;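 note: enzyme fragment complementation signal reports receptor beta-arrestin coupling in cells; 0% = agonist plus DMSO wells and 100% = wells without agonist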
# APJ agonist = agonists of human APJ apelin receptor; activation, % at 20 µM; CHO-K1 APJ PathHunter beta-arrestin, luminescence; 0% DMSO wells, 100% apelin; 330,000 compounds, 0.11% hits;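 active = activation more than six SD over the plate average, tested at 20 µM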;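 note: 0% = DMSO alone and 100% = apelin-13 at 10 nM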
#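 Material: engineered CHO-K1 APJ arrestin reporter cells; amount: 1000 CHO-K1 reporter cells seeded per well; incubation: compound stimulation 90 min at 25 °C, detection 60 min; signal: luminescent beta-gal fragment complementation, chemiluminescent substrate; read-out basis: APJ agonist activity; controls: DMSO-only wells as negative, 10 nM Apelin-13 as positive control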
# HTR2A ag = activates the mouse 5-HT2A serotonin receptor. P35363. CHO-K1 mHTR2A beta-arrestin complementation, luminescence; percent of 30 µM serotonin response. activation, % at 7.6 µM. 360,000 compounds, 0.66% hits. AID 624169;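 active = activation above a run cutoff, the mean activation of all tested compounds plus 3 SD, cut at about 14% in these data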;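 note: 0% = plate median of compound wells and 100% = 30 µM serotonin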
# Target sequence (P35363 whole entry, looked up): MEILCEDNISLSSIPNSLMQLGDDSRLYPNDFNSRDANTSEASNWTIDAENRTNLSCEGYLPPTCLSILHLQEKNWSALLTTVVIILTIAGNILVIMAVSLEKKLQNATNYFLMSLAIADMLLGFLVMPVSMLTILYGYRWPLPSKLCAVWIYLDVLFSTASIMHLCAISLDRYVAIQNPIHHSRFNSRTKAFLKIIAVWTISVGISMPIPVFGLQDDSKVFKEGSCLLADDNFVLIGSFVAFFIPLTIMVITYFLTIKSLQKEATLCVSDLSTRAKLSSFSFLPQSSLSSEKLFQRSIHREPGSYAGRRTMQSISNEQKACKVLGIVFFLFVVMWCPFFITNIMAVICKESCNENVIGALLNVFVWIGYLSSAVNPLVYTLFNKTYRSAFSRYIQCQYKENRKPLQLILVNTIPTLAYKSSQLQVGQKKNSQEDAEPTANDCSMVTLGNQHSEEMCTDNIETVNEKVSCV
# APJ antag = antagonists of human APJ apelin receptor | 330,000 compounds, 0.32% hits | AID 2521 | inhibition, % at 20 µM | CHO-K1 APJ beta-arrestin complementation, luminescence | P35414;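 active = inhibition above about 40% at 20 µM, limit read from the data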;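 note: cells challenged with 10 nM apelin-13 agonist together with compound; plate controls were apelin-13 plus DMSO wells for no effect and DMSO wells lacking apelin-13 for full effect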
# APJ ag conf = APJ receptor agonism confirmation; shares compounds with APJ agonist; CHO-K1 APJ PathHunter beta-arrestin, luminescence; activation, % at 20 µM; 310 compounds, 10% hits; AID 2764;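 active = activation above 40%, taking the highest of four retests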;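 note: plate controls were DMSO wells for no effect and apelin-13 at 10 nM for full effect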
# Starred values were filed as active, the others as inactive; · = no result given.
SMILES,CXCR6 block,CCR6 antagonist,EBI2 antag,APJ agonist,HTR2A ag,APJ antag,APJ ag conf
Cc1ccc(S(=O)(=O)N2C[C@H]3n4c(=O)ccc(=O)n4C[C@H](OC(=O)NCC4CCCCC4)[C@@]3(O)C2)cc1,-2,·,3,·,8,·,·
N#Cc1ccc(-c2ccccc2)nc1SCC(=O)c1cccc(Cl)c1,6,7,34,-4,-6,-16,·
CC(C)CCN(C(=S)NC(=O)C1CCCCC1)c1c(N)n(Cc2ccccc2)c(=O)[nH]c1=O,8,0,2,33*,0,-7,39
CN1C[C@@H]2[C@@H]3C(=O)N(Cc4ccccc4)C(=O)[C@@H]3[C@](Cc3ccccc3)(C1=O)N2C(=O)c1ccc(Cl)cc1,9,-3,-6,·,1,·,·
CCC/C=C/c1ccc(CN2C(CC(C)C)C(=O)N(Cc3cn(Cc4ccco4)nn3)CCS2(=O)=O)cc1 (centres undefined),-16,·,8,·,0,·,·
COC(=O)c1ccc(/C=C/C(=O)OCC(=O)Nc2sccc2C(N)=O)cc1,2,-9,-20,31*,5,-9,47*
Cn1ncc2c(O/N=C(\N)c3ccc(C(C)(C)C)cc3)ncnc21,-34,-32,2,27*,-1,-65,62*
CCN1CCN(CCNC(=O)c2cc(Cl)c(NC(=O)C3=C(C)OCCS3)cc2OC)CC1,5,-7,7,24*,4,-13,2
COc1ccc(-c2ccc3c(c2)S(=O)(=O)c2cccc(C(=O)NC[C@@H]4CCCO4)c2C3=O)cc1OC,-2,17,-29,2,15*,13,·
CN(C)S(=O)(=O)c1ccc(-c2csc(N/N=C/c3ccc(O)cc3)n2)cc1,8,7,-14,16*,0,-99,-2
Cc1ccsc1C(=O)N1CCC1(C)C(=O)NCCC#N (centres undefined),-1,·,-9,·,-2,·,·
CCCCNc1c(-c2ccc(OC)c(SC3CCCCC3)c2)nc2ccc(C)cn12,23,25,-22,18*,11,4,30
COc1ccc([N+](=O)[O-])cc1C(=O)Nc1ccc(Cc2ccncc2)cc1,-2,7,6,16*,0,8,12
O=C(Nc1cc(S(=O)(=O)Nc2ccccc2Cl)ccc1O)c1sc2cc(Cl)ccc2c1Cl,26,75*,8,-2,2,13,·
Cc1cnc(CN(C)C(=O)C2CCC(=O)N(CCc3ccc(Cl)cc3)C2)[nH]1 (centres undefined),-9,·,-7,·,-1,·,·
CCc1nnc(NC(=O)CSc2nc3cccnc3n2C2CCCCC2)s1,10,10,7,53*,2,0,62*
C/C(=N\NC(=S)Nc1ccc(F)cc1)c1ccc2c(c1)OCCO2,30,58*,-4,-6,0,25,·
COC(=O)C1=CN(c2ccc(OC)cc2OC)C(N)=C(C#N)C1c1cccc([N+](=O)[O-])c1 (centres undefined),·,·,7,·,-2,·,·
OC(CNC1CCCCC1)CON=C1CCSc2c(Cl)cccc21 (centres undefined),-15,·,-12,·,-2,·,·
Cc1cc2ccccn2c1C(=O)c1nc(NCc2ccco2)ncc1Cl,13,21,10,40*,1,14,40
O=C(c1ccc(S(=O)(=O)N2CCCCCC2)cc1)N1CCN(c2ccccc2)CC1,-6,23,20,-3,4,-30,·
CC(C)Oc1ccc(F)cc1-c1cc(C(=O)Nc2ccc(C(C)(C)C)cc2)[nH]n1,0,·,21,·,2,·,·
CC1(C(=O)Nc2ccc3c(c2)OCCO3)CSCC(=O)N1CC(F)(F)F (centres undefined),·,·,1,·,-3,·,·
CCN(CC)CCNC(=O)c1ccc(NC(=O)c2cc(-c3ccco3)nc3ccccc23)cc1,4,7,5,55*,-8,-19,2
CCC(=O)N1CCC(C)(C(=O)NCc2ccc(F)cc2)C1 (centres undefined),-2,·,-3,·,3,·,·
SMILES,CXCR6 block,CCR6 antagonist,EBI2 antag,APJ agonist,HTR2A ag,APJ antag,APJ ag conf
CCCCCCc1cc2cc(C(=O)Nc3ccccc3)c(=O)oc2cc1O,-70,-99,-33,11*,0,-39,43*
Cc1ccc([N+](=O)[O-])c(NC(=O)COC(=O)C2CC3CCCC(C2)C3=O)c1C (centres undefined),2,6,-4,2,0,1,·
CCOc1cc2[nH]c(=S)n(CC3CCCO3)c(=O)c2cc1OCC (centres undefined),0,4,15,0,-1,11,·
CC(C)N1C(=O)/C(=C/c2nc3ccccc3c(=O)n2-c2ccccc2)c2ccccc21,13,11,56*,-1,10,31,·
COc1ccc(NC(=O)C2(C)CCCN(C(C)C)C2)cc1F (centres undefined),1,·,3,·,2,·,·
CCOc1ccccc1-c1nc(-c2ccc(NC(=O)c3ccc(Br)o3)cc2)no1,·,-12,·,3,·,-17,·
Cc1c(C(=O)Nc2cccc(C(F)(F)F)c2)oc2ccc(S(=O)(=O)N3CCOCC3)cc12,-6,-17,-26,21*,3,-18,17
CCOC(=O)CN(C(=O)CSc1nnc(CNc2ccc(F)cc2)n1C)c1ccccc1,-3,8,15,-7,6,-16,·
N#Cc1nc(-c2ccc(OCc3ccc(Cl)cc3)cc2)oc1N1CCOCC1,3,7,-16,25*,0,1,4
COc1cc(NC(=O)c2ccc(OC)c([N+](=O)[O-])c2)ccc1NC(=O)c1ccco1,3,2,9,2,10,-3,·
COc1ccc(C(=O)O/N=C(\N)c2ccccc2Cl)cc1OC,-18,-15,-12,11*,11,-40,39
O=C(NC(Cc1ccccc1)C(=O)N1CCN(S(=O)(=O)c2ccccc2F)CC1)c1ccccc1 (centres undefined),0,0,4,26*,4,7,9
O=c1cc(CSc2ccccc2)[nH]c(=S)[nH]1,2,11,-9,-4,2,3,·
N#CC1=C(c2ccccc2)/C(=C/c2ccccc2)OC1=O,35,64*,5,17*,-1,-18,12
CC(C)c1cc(Cn2c3ccccc3c(=O)n2C(C)Cn2cc(-c3ccccc3)nn2)on1 (centres undefined),·,·,0,·,1,·,·
N/C(Cc1ccc(Cl)c(Cl)c1)=N\OC(=O)c1cccs1,-19,-25,-22,19*,-3,-47,40*
O=[N+]([O-])c1cc(Cc2ccccc2)cc(C=Nc2ccc(N3CCOCC3)cc2)c1O,43*,55*,4,·,2,·,·
COCCNC(=O)CN1CCCCCC1,3,5,9,-2,-1,5,·
